Assays:
CCRF-CEM = assay: Inhibition of cell growth in CEM leukemia T cells was determined; type: functional; conditions: Homo sapiens
Jurkat = assay: Inhibition of IL-2 production was determined in Jurkat cells after PMA/PHA activation by Enzyme immunoassay; type: functional, cell-based; conditions: Homo sapiens
Procedure, shortened: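 Human Jurkat leukemia T-cells exposed to test agents 30 min before PMA activation. Cell-free supernatants collected after 24 h and total IL-2 quantified by competitive enzyme immunoassay. Dose–response tested up to 10 μM. IC50 derived. PDTC control included in all experiments.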

THP-1 = assay: Inhibition of TNF-alpha production was determined in THP-1cells after LPS activation by Enzyme immunoassay; type: functional, cell-based; conditions: Homo sapiens
Procedure, shortened: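 Human monocytic THP-1 cells treated 30 min before LPS activation, then incubated 3 h. TNF-α in the output measured by competitive enzyme immunoassay and IC50 derived. Values are mean of two experiments with standard deviation. PDTC served as control.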

[1] = test system: Nuclear factor NF-kappa-B (Homo sapiens); assay: Inhibition of DNA binding of NF-uM) PMA/PHA activated Jurkat cells; No significant inhibition

Row | SMILES | GI50 (CCRF-CEM) | IC50 (Jurkat) | IC50 (THP-1) | inhibition [1]
1 | NC1=NC(=O)/C(=C2\CCNC(=O)c3[nH]c(Br)cc32)N1 [HYMENIALDISINE] | 1.61 µM | 2.41 µM | 1.36 µM | –
2 | Nc1nc(C2=C3C(=Nc4ccccc43)C(=O)NCC2)c(O)[nH]1 | 1.73 µM | 3.55 µM | 8.16 µM | –
3 | Cn1c2c(c3ccccc31)/C(=C1\N=C(N)NC1=O)CCNC2=O | 14.3 µM | > 10 µM | > 10 µM | No effect

From ChEMBL document CHEMBL1148362 (J Med Chem, 2004)
